Source: ChEMBL document CHEMBL1148692, “Synthesis, antiviral and antitumor activity of 2-substituted-5-amidino-benzimidazoles” (Bioorg Med Chem, 2007)
Calls of active or inactive are those of the source. The rule behind the calls is not given here.

What was measured:
Human alphaherpesvirus 1 = assay: Antiviral activity against Herpesvirus 1 in HeLa cells by MTT assay; assay type: functional, organism-based; details: in the assay text read “by optical evaluation of CPE” for “by MTT assay”; for EC50: Human alphaherpesvirus 1, HeLa
Method in brief: (§1)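 HeLa monolayers were seeded at 10⁵ cells/mL and grown in DMEM with 10% FBS. Compounds were serially diluted from 10⁻⁴ to 10⁻¹⁰ M and added to one-day-old confluent monolayers, which were then immediately infected at 10 CCID50 in DMEM with 2% serum. Cytopathic effect was scored by optical microscopy at 48 h and compared with untreated infected wells. EC50 is the mean of at least three independent evaluations.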

NCI-H460 = assay: Growth inhibition of human H460 cells by MTT assay; assay type: functional, cell-based
Method in brief: (§2)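 Cells were kept as monolayers in DMEM with 10% FBS, 2 mM glutamine and antibiotics at 37 °C under 5% CO₂, and seeded at 1–3 × 10⁴ cells/mL. They were exposed for 72 h to five 10-fold dilutions (10⁻⁸–10⁻⁴ M), with DMSO solvent controls. Growth was read by MTT at 570 nm and expressed as percentage growth relative to time-zero and untreated controls. IC50 was obtained by linear regression from quadruplicates in three experiments.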

Human echovirus 7 = assay: Antiviral activity against Echovirus 7 in GMK cells by MTT assay; assay type: functional, cell-based, Echovirus E7; details: Enterovirus B
Method in brief: (§3)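 GMK monolayers were seeded at 10⁵ cells/mL and grown in DMEM with 10% FBS. Compound dilutions from 10⁻⁴ to 10⁻¹⁰ M were added to one-day-old confluent cells, immediately followed by virus at 10 CCID50 in DMEM with 2% serum. Cell lysis was followed microscopically at 24 h and quantified by MTT, as % CPE inhibition versus infected wells without compound. EC50 is the mean of at least two independent MTT experiments.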

HeLa = assay: Growth inhibition of human HeLa cells by MTT assay; assay type: functional, cell-based; method in brief: as §2
Human adenovirus 5 = assay: Antiviral activity against Adenovirus 5 in HeLa cells by MTT assay; assay type: functional, organism-based; details: in the assay text read “by optical evaluation of CPE” for “by MTT assay”; for EC50: Human mastadenovirus C; method in brief: as §1
SW-620 = assay: Growth inhibition of human SW620 cells by MTT assay; assay type: functional, cell-based; method in brief: as §2
MCF7 = assay: Growth inhibition of human MCF7 cells by MTT assay; assay type: functional, cell-based; method in brief: as §2
MIA PaCa-2 = assay: Growth inhibition of human MiaPaCa2 cells by MTT assay; assay type: functional, cell-based; method in brief: as §2
Coxsackievirus B5 = assay: Antiviral activity against Coxsackievirus B5 in GMK cells by MTT assay; assay type: functional, organism-based; details: Enterovirus B; method in brief: as §3
[1] = Growth inhibition of human WI38 cells by MTT assay; assay type: cell-based; details: WI-38; method in brief: as §2

Row | IC50 (NCI-H460) [µM] | IC50 (HeLa) [µM] | IC50 (SW-620) [µM] | IC50 (MCF7) [µM] | IC50 (MIA PaCa-2) [µM] | Structure (SMILES) | EC50 (Human alphaherpesvirus 1) [µM] | EC50 (Human echovirus 7) [µM] | EC50 (Human adenovirus 5) [µM] | EC50 (Coxsackievirus B5) [µM] | IC50 [1] [µM] | Activity (Human alphaherpesvirus 1) | Activity (Human adenovirus 5)
1 | 22.5 | 16 | 19 | 12 | 16 | c1ccc(-c2nc3cc(C4=NCCN4)ccc3[nH]2)nc1 | 56.7 | 0.63 | > 100 | 4.3 | 12 | – | –
2 | > 100 | > 100 | > 100 | 7.2 | 34 | N=C(N)c1ccc2[nH]c(-c3cnc[nH]3)nc2c1 | – | > 100 | – | > 100 | > 100 | inactive | inactive
3 | > 100 | > 100 | > 100 | ≥ 100 | > 100 | c1ncc(-c2nc3cc(C4=NCCN4)ccc3[nH]2)[nH]1 | > 100 | > 100 | – | > 100 | > 100 | – | inactive
4 | > 100 | 82 | > 100 | ≥ 100 | > 100 | N=C(N)c1ccc2[nH]c(-c3ccccn3)nc2c1 | > 100 | 3.2 | > 100 | 1.7 | 59.4 | – | –
5 | 38 | 20 | 15 | 5 | 11.5 | Cn1cccc1-c1nc2cc(C3=NCCN3)ccc2[nH]1 | 28.5 | > 100 | > 100 | > 100 | 15.6 | – | –
6 | > 100 | 70 | 84 | 12 | > 100 | Cn1cccc1-c1nc2cc(C(=N)N)ccc2[nH]1 | 30 | 5 | 5.9 | 3.5 | > 100 | – | –
7 | > 100 | > 100 | > 100 | 50 | 79 | CC(C)NC(=N)c1ccc2[nH]c(-c3ccccn3)nc2c1 | > 100 | 0.33 | 15.2 | 2.7 | 20.4 | – | –
8 | > 100 | > 100 | > 100 | 20 | > 100 | CC(C)NC(=N)c1ccc2[nH]c(-c3cccn3C)nc2c1 | – | 23.2 | – | > 100 | > 100 | inactive | inactive
9 | > 100 | > 100 | > 100 | 26 | > 100 | CC(C)NC(=N)c1ccc2[nH]c(-c3cnc[nH]3)nc2c1 | > 100 | > 100 | – | > 100 | > 100 | – | inactive

Row | Structure (SMILES) | IC50 (NCI-H460) [µM] | IC50 (HeLa) [µM] | IC50 (SW-620) [µM] | IC50 (MCF7) [µM] | IC50 (MIA PaCa-2) [µM] | EC50 (Human alphaherpesvirus 1) [µM] | EC50 (Human echovirus 7) [µM] | EC50 (Human adenovirus 5) [µM] | EC50 (Coxsackievirus B5) [µM] | IC50 [1] [µM] | Activity (Human alphaherpesvirus 1) | Activity (Human adenovirus 5)
10 | COc1cc([C@@H]2c3cc4c(cc3[C@@H](O[C@@H]3O[C@@H]5CO[C@@H](C)O[C@H]5[C@H](O)[C@H]3O)[C@H]3COC(=O)[C@H]23)OCO4)cc(OC)c1O [ETOPOSIDE] | 0.2 | 2.9 | – | – | – | – | – | – | – | – | – | –
